ChEMBL document CHEMBL4130442, “Design, synthesis and structure-activity relationship studies of a focused library of pyrimidine moiety with anti-proliferative and anti-metastasis activities in triple negative breast cancer” (Eur J Med Chem, 2017)
Calls of active or inactive are those of the source. The rule behind the calls is not given here.

What was measured:
[1] = test system: MDA-MB-231; assay: Induction of autophagy in human MDA-MB-231 cells co-transfected with GFP-mRFP-LC3 assessed as increase in LC3 puncta aggregation at 2.5 uM by fluorescence micrsocpy; assay type: functional, cell-based
Summary of the method: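 Cells were transfected with a GFP/mRFP-LC3 plasmid and incubated with 2.5 μM compound. GFP-LC3 puncta were then observed by fluorescence microscopy.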

[2] = test system: MDA-MB-231; assay: Induction of autophagy in human MDA-MB-231 cells assessed as change in p62 protein level at 5 uM incubated for 24 hrs by Western blot method relative to untreated control; assay type: functional
Summary of the method: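 Cells grown in DMEM with 10% FBS under 5% CO2 and treated 24 h across a range of concentrations. Adherent and floating cells were pooled and lysed in Hepes 50 mM pH 7.4 / 1% Triton X-100 buffer with phosphatase and protease inhibitors, 4 °C for 1 h. Equal protein was run on 10-15% SDS-PAGE, blotted to PVDF, probed with Beclin-1, p62 and LC3 antibodies and detected by ECL.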

[3] = test system: MDA-MB-231; assay: Induction of autophagy in human MDA-MB-231 cells assessed as change in LC3-2 protein level at 10 uM incubated for 24 hrs by Western blot method relative to untreated control; assay type: functional
Summary of the method: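 MDA-MB-231 cells (ATCC; DMEM, 10% FBS, 5% CO2) were treated 24 h over a concentration series. Adherent and floating cells were pooled and lysed 1 h at 4 °C (50 mM Hepes pH 7.4, 1% Triton X-100, phosphatase/protease inhibitors). Equal protein was run on 10-15% SDS-PAGE, transferred to PVDF, probed for Beclin-1, p62 and LC3 with HRP/ECL detection, and normalised to β-actin.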

[4] = target: T1, Platelet-derived growth factor receptor beta (Homo sapiens, UniProt P09619); assay: Inhibition of PDGFRbeta in human MDA-MB-231 cells assessed as ULK Ser317 phosphorylation level at 2.5 uM incubated for 24 hrs by Western blot relative to untreated control; assay type: cell-based
Summary of the method: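 Cells were treated 24 h at several concentrations. Pooled adherent and floating cells were lysed in Hepes 50 mM pH 7.4 / 1% Triton X-100 buffer with vanadate, NaF, EDTA, PMSF, aprotinin and leupeptin. Equal protein was run on 10-15% SDS-PAGE and blotted to PVDF. PDGFR-β-AKT-ULK1 pathway phospho-proteins were probed and detected by ECL, with β-actin as loading control.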

[5] = test system: MDA-MB-231; assay: Effect on total PDGFRbeta protein level in human MDA-MB-231 cells at 10 uM incubated for 24 hrs by Western blot relative to untreated control; assay type: ADME, cell-based; conditions: mda-mb-231, 24 h
Summary of the method: (§1)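 MDA-MB-231 cells were exposed for 24 h. Adherent and floating cells were pooled and lysed for 1 h at 4 °C in 50 mM Hepes pH 7.4 with 1% Triton X-100, orthovanadate, NaF, EDTA, PMSF, aprotinin and leupeptin. After 12,000 rpm clearing, equal protein was run on 10-15% SDS-PAGE and blotted to PVDF. Detection used HRP-ECL, with β-actin as loading control and densitometric quantification.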

[6] = test system: MDA-MB-231; assay: Effect on total Akt protein level in human MDA-MB-231 cells at 5 uM incubated for 24 hrs by Western blot relative to untreated control; assay type: ADME, cell-based; conditions: mda-mb-231, 24 h; summary of the method: as §1
[7] = test system: MDA-MB-231; assay: Effect on total Akt protein level in human MDA-MB-231 cells at 2.5 uM incubated for 24 hrs in presence of control siRNA by Western blot relative to untreated control; assay type: ADME, cell-based; conditions: mda-mb-231, 24 h; summary of the method: as §1
[8] = test system: MDA-MB-231; assay: Induction of autophagy in human MDA-MB-231 cells assessed as change in LC3-2 protein level at 2.5 uM incubated for 24 hrs in absence of PDGFRbeta siRNA by Western blot method relative to untreated control; assay type: functional
Summary of the method: (§2)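 Before treatment, MDA-MB-231 cells were transfected with control or PDGFR-β siRNA, then exposed to 2.5 μM compound for 24 h. Lysates of pooled adherent and floating cells were immunoblotted (10-15% SDS-PAGE, PVDF, ECL) for PDGFR-β-AKT-ULK1 autophagy signalling markers, with β-actin as loading control.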

[9] = test system: MDA-MB-231; assay: Induction of autophagy in human MDA-MB-231 cells assessed as change in LC3-2 protein level at 2.5 uM incubated for 24 hrs in presence of PDGFRbeta siRNA by Western blot method relative to untreated control; assay type: functional; summary of the method: as §2
[10] = target: T1, Platelet-derived growth factor receptor beta; assay: Inhibition of PDGFRbeta in human MDA-MB-231 cells assessed as PDGFRbeta Tyr740 phosphorylation level at 2.5 uM incubated for 24 hrs in presence of control siRNA by Western blot relative to untreated control; assay type: cell-based
Summary of the method: (§3)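 Cells were transfected with control or PDGFR-β siRNA, then treated with 2.5 μM compound for 24 h. PDGFR-β-AKT-ULK1 pathway phospho-proteins were assessed by western blot: lysis in Hepes pH 7.4 / Triton buffer, 10-15% SDS-PAGE, PVDF, ECL detection, β-actin as loading control.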

[11] = target: T1, Platelet-derived growth factor receptor beta; assay: Inhibition of PDGFRbeta in human MDA-MB-231 cells assessed as ULK Ser317 phosphorylation level at 2.5 uM incubated for 24 hrs in absence of PDGFRbeta siRNA by Western blot relative to untreated control; assay type: cell-based; summary of the method: as §3
[12] = target: T1, Platelet-derived growth factor receptor beta; assay: Inhibition of PDGFRbeta in human MDA-MB-231 cells assessed as ULK Ser555 phosphorylation level at 2.5 uM incubated for 24 hrs in presence of control siRNA by Western blot relative to untreated control; assay type: cell-based; summary of the method: as §3
[13] = test system: MDA-MB-231; assay: Effect on total c-Raf protein level in human MDA-MB-231 cells at 10 uM incubated for 24 hrs in presence of PDGFRbeta siRNA by Western blot relative to untreated control; assay type: cell-based; conditions: mda-mb-231, 24 h
[14] = test system: MDA-MB-231; assay: Effect on total ERK1/2 protein level in human MDA-MB-231 cells at 10 uM incubated for 24 hrs in presence of PDGFRbeta siRNA by Western blot relative to untreated control; assay type: cell-based; conditions: mda-mb-231, 24 h
[15] = target: T1, Platelet-derived growth factor receptor beta; assay: Inhibition of PDGFRbeta in human MDA-MB-231 cells assessed as C-Raf Ser259 phosphorylation level at 5 uM incubated for 24 hrs in presence of PDGFRbeta siRNA by Western blot relative to untreated control; assay type: cell-based
[16] = target: T1, Platelet-derived growth factor receptor beta; assay: Inhibition of PDGFRbeta in human MDA-MB-231 cells assessed as C-Raf Ser259 phosphorylation level at 10 uM incubated for 24 hrs in presence of PDGFRbeta siRNA by Western blot relative to untreated control; assay type: cell-based
[17] = target: T1, Platelet-derived growth factor receptor beta; assay: Inhibition of PDGFRbeta in human MDA-MB-231 cells assessed as C-Raf Ser338 phosphorylation level at 10 uM incubated for 24 hrs in presence of PDGFRbeta siRNA by Western blot relative to untreated control; assay type: cell-based
[18] = target: Mitogen-activated protein kinase; ERK1/ERK2 (Homo sapiens) (UniProt P27361+P28482); assay: Inhibition of ERK1/2 in human MDA-MB-231 cells assessed as ERK1/2 Thr202/Tyr204 phosphorylation level at 2.5 uM incubated for 24 hrs in presence of PDGFRbeta siRNA by Western blot relative to untreated control; assay type: cell-based
Sequence of Mitogen-activated protein kinase; ERK1/ERK2 (Homo sapiens) (P27361 whole entry, looked up): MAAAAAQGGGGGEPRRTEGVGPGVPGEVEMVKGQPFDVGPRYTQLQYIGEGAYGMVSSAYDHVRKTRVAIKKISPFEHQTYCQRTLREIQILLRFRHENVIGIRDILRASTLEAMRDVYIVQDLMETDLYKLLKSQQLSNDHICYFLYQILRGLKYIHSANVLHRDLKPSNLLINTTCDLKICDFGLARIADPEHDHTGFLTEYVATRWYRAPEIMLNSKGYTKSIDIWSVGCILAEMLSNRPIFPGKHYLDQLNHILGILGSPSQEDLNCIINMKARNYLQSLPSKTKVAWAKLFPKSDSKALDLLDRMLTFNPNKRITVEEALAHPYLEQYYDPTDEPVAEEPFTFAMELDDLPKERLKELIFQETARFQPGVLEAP
Sequence of Mitogen-activated protein kinase; ERK1/ERK2 (Homo sapiens) (P28482 whole entry, looked up): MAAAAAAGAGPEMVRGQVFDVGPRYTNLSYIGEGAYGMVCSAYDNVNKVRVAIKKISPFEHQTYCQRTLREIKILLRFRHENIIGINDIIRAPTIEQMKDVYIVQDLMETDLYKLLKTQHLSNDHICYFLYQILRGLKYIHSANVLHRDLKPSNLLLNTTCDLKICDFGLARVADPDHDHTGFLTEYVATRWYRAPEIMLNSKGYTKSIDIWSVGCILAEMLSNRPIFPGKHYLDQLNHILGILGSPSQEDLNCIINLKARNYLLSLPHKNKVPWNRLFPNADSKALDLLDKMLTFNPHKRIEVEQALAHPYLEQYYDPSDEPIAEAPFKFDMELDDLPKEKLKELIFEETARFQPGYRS

T1 sequence (P09619 whole entry): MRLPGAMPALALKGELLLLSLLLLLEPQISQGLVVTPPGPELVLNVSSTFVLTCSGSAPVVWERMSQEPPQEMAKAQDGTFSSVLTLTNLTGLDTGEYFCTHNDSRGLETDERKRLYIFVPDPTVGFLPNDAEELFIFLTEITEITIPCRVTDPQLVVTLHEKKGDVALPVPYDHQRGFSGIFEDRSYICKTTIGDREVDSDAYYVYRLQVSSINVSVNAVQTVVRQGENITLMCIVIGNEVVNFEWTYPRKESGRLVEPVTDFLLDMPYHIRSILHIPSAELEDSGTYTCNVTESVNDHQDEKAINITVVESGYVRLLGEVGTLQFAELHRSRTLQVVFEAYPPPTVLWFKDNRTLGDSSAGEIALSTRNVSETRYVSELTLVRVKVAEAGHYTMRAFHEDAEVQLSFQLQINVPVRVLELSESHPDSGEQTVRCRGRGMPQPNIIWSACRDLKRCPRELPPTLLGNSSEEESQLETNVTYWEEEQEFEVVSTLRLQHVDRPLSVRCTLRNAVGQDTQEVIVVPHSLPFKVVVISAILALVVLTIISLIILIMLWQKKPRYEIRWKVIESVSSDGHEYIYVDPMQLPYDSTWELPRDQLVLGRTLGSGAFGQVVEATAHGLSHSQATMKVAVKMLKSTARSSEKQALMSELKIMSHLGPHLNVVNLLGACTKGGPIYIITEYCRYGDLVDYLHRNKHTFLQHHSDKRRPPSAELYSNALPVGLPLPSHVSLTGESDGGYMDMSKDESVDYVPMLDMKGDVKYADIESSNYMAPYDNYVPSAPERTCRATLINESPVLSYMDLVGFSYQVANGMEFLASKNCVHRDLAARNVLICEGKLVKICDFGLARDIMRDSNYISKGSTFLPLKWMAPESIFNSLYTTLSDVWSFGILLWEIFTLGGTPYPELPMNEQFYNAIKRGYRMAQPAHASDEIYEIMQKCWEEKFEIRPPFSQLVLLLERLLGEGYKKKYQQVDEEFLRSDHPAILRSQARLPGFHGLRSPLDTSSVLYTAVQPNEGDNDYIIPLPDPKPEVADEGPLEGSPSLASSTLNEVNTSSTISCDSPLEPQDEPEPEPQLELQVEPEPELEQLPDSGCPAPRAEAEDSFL

COc1cccc(Nc2cc(N3CCN(C(=O)Nc4ccc(C(F)(F)F)cc4)CC3)ncn2)c1
Activity [1]: Active
fold change (FC) [2]: 0.43
fold change (FC) [3]: 2.7
fold change (FC) [4]: 1.5
fold change (FC) [5]: 0.55
fold change (FC) [6]: 0.84
fold change (FC) [7]: 0.86
fold change (FC) [8]: 2.87
fold change (FC) [9]: 3.01
fold change (FC) [10]: 0.08
fold change (FC) [11]: 3.67
fold change (FC) [12]: 3.21
fold change (FC) [13]: 1.23
fold change (FC) [14]: 1.53
fold change (FC) [15]: 1.06
fold change (FC) [16]: 0.95
fold change (FC) [17]: 0.66
fold change (FC) [18]: 1.05
